Test results published in ChEMBL document CHEMBL4513216, “Probing the Open Global Health Chemical Diversity Library for Multistage-Active Starting Points for Next-Generation Antimalarials” (ACS Infect Dis, 2020).

Test: Toxicity liver stage against HepG2, at 10uM
Assay type: cell-based
Design: test concentration 10 uM, cell line HepG2-A16-CD81EGFP
Settings: human, HepG2-A16-CD81EGFP cells; read-out: INHIBITION
Outline: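 Uninfected HepG2-A16-CD81EGFP cells, 3 × 10^3 per well, 1536-well, plated on prespotted compound at 10 μM final, parasite-free screening media added to match infected plates; puromycin 10 μM positive, DMSO 0.5% negative; run in parallel with 48 h PbLuc assay at 37 °C, 5% CO2; viability by CellTiter-Glo luminescence, normalized to controls.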
Molecule `Cc1cc2ncn(C(=O)N3CCOCC3)c2cc1C` has a cytotoxicity at 10 µM of -1.45%. Molecule `CC1CCN(c2ncc(C#N)c(N)n2)CC1` has a cytotoxicity at 10 µM of 15.5%. Work on `CCN1CC(COc2ccc(OC)cc2)Oc2ccncc2S1(=O)=O` (configuration not stated) yielded a cytotoxicity at 10 µM of -7.6%. `O=C1c2cccnc2OC(CN2CCOCC2)CN1C1CCC1` (configuration not stated) gave a cytotoxicity at 10 µM of -4.18%. `Nc1nc2c(c(NC(=O)Nc3ccc(Cl)c(Cl)c3)n1)CCCC2` showed a cytotoxicity at 10 µM of -6.92%. With `CN(C)S(=O)(=O)N1CC(c2nc(-c3ccsc3)no2)C1` the cytotoxicity at 10 µM was -6.6%. `O=C(c1ccccn1)N1CCC(Oc2cccnc2)CC1` showed a cytotoxicity at 10 µM of -3.59%. Molecule `CN1C(Cn2cccn2)C[C@@H]2CN(Cc3cnn(C)c3)CC[C@@H]21` (some centres not stated) has a cytotoxicity at 10 µM of 3.16%. `COCCN1CCn2cc(CNC(=O)C3CCC3)nc2C1` gave a cytotoxicity at 10 µM of 3.68%. With `COC[C@@]12CCO[C@@H]1CCN(C(=O)Cc1ccccc1C)C2` the cytotoxicity at 10 µM was 2.05%. `CCS(=O)(=O)N1CC[C@H]2[C@H]1CC(=O)N2Cc1csc(C)n1` showed a cytotoxicity at 10 µM of -133%. Molecule `COCC1COCCC12CCN(C(=O)COc1ccccc1)CC2` (configuration not stated) has a cytotoxicity at 10 µM of -1.69%. Work on `Cc1noc([C@@H]2CC[C@@H]3[C@@H](CCN3S(C)(=O)=O)O2)n1` yielded a cytotoxicity at 10 µM of -2.16%. With `COc1ncccc1C(=O)N1CC[C@H]2C[C@H](c3noc(C)n3)O[C@@H]2C1` the cytotoxicity at 10 µM was 5.31%. In the case of `O=S(=O)(NCC1CCN(c2cnccn2)CC1)c1c(F)cccc1F`, the cytotoxicity at 10 µM is reported as 10.4%. Work on `COCc1c(C(=O)O)nnn1Cc1cccc(C(F)(F)F)c1` yielded a cytotoxicity at 10 µM of 2.17%. Work on `O=C(NCCO)c1sc2ncccc2c1C1CN(C2CCCC2)CCO1` (configuration not stated) yielded a cytotoxicity at 10 µM of 10.8%. Molecule `Cc1cc(C)nc(C2CCN(C3CCOCC3)C2)n1` (configuration not stated) has a cytotoxicity at 10 µM of 0.469%. Molecule `Cc1ccccc1OC1CCN(S(=O)(=O)c2c(C)n[nH]c2C)CC1` has a cytotoxicity at 10 µM of 0.0656%. `Cc1nc2c(c(Nc3ccccn3)n1)CN(S(C)(=O)=O)CC2` gave a cytotoxicity at 10 µM of 11.1%. `CN1CCOC(c2cncc(CCC(=O)N(C)C)n2)C1` (configuration not stated) gave a cytotoxicity at 10 µM of 0.55%. `CC(=O)N1CCCC(Cc2cnc(-c3c(C)nn(C)c3C)cn2)C1` (configuration not stated) gave a cytotoxicity at 10 µM of -1.37%. `Brc1csc(-c2noc(C3COCCO3)n2)c1` (configuration not stated) gave a cytotoxicity at 10 µM of -1.92%. In the case of `CCC(C)(C)C1CCCN1C(=O)c1coc(S(=O)(=O)NC)c1` (configuration not stated), the cytotoxicity at 10 µM is reported as -13.5%. In the case of `CS(=O)(=O)NC(c1ccccc1)c1ccc2c(c1)CCCO2` (configuration not stated), the cytotoxicity at 10 µM is reported as 0.682%. Molecule `COC(=O)c1cccc(C(=O)N(C)Cc2cccc(F)c2)c1` has a cytotoxicity at 10 µM of 5.75%. `COCCN(c1cc(C)nc2nc(C(F)(F)F)nn12)C1CCCC1` gave a cytotoxicity at 10 µM of -0.0692%. Work on `CCc1cc(=O)[nH]c(-c2ccc(NC(C)COC)nc2)n1` (configuration not stated) yielded a cytotoxicity at 10 µM of -146%. `CC(NC(=O)CNc1cc2c(cc1Cl)OCCO2)c1ccco1` (configuration not stated) gave a cytotoxicity at 10 µM of -1.31%. For `CCOCCN1CCN(CCC(=O)N2CCCCC2)CC1C` (configuration not stated), the cytotoxicity at 10 µM was -5.99%. With `COc1cc(CSc2nnc(C)n2CC(N)=O)ccc1SC` the cytotoxicity at 10 µM was -7.91%. Work on `COc1c(CNCc2ccccc2Cn2cccn2)c(C)nn1C` yielded a cytotoxicity at 10 µM of 9.79%. For `CC(Nc1cccc2c1OCCO2)C(=O)Nc1ccc(Cl)cc1` (configuration not stated), the cytotoxicity at 10 µM was 2.84%. Work on `CNS(=O)(=O)c1cccc(C(C)NCc2ccccc2OC)c1` (configuration not stated) yielded a cytotoxicity at 10 µM of -2.59%. For `Cc1nc(C)c(CNCc2nnc3n2CCCC3C(F)(F)F)s1` (configuration not stated), the cytotoxicity at 10 µM was 3.28%. `Cc1cncc(NCC(O)c2ccco2)n1` (configuration not stated) gave a cytotoxicity at 10 µM of 5.58%. For `O=C(NCc1ccccc1CN1CCCC1)Nc1cccnc1`, the cytotoxicity at 10 µM was 6.75%. `CC(C)(C)C(=O)NCCC(=O)NC(C)(C)c1ccc2c(c1)OCO2` gave a cytotoxicity at 10 µM of -1.26%. For `CSCC(=O)Nc1cccc(Oc2ccccn2)c1`, the cytotoxicity at 10 µM was -6.1%. Molecule `CNC(=O)CCNC(=O)c1ccccc1N1CCOCC1` has a cytotoxicity at 10 µM of 2.29%. With `Cc1nc(C)n(C2CCCN(C(=O)CCn3ccnn3)C2)n1` (configuration not stated) the cytotoxicity at 10 µM was -0.649%. With `COc1c(Br)cccc1CCNC(=O)c1csnn1` the cytotoxicity at 10 µM was -2.5%. Molecule `CC(Nc1ccn(Cc2ccccn2)n1)C(=O)NC(C)(C)C` (configuration not stated) has a cytotoxicity at 10 µM of -2.08%. With `Cn1c(SCC(=O)NC(C)(C#N)C2CC2)nc2ccccc21` (configuration not stated) the cytotoxicity at 10 µM was -2.15%. Work on `O=C(CCn1c(=O)oc2ccccc21)NCC(O)c1ccccc1` (configuration not stated) yielded a cytotoxicity at 10 µM of -15.6%. Work on `O=C(CN1CCCC1Cn1cncn1)Nc1cccnc1` (configuration not stated) yielded a cytotoxicity at 10 µM of -14.6%. `Cc1cc(C)cc(CN2CCN(C(=O)COCC3CCCO3)CC2=O)c1` (configuration not stated) gave a cytotoxicity at 10 µM of 4.07%. In the case of `CCCOCC(=O)N1CCC2(CC1)c1nc[nH]c1CCN2S(C)(=O)=O`, the cytotoxicity at 10 µM is reported as 3.22%. For `Cn1ccnc1CN1CCC(c2ccnc(-c3cccc(O)c3)c2)C1` (configuration not stated), the cytotoxicity at 10 µM was 6.52%. In the case of `CCn1nc(CC(C)C)cc1C(=O)N1CCN([C@H]2CCCC[C@@H]2O)CC1`, the cytotoxicity at 10 µM is reported as -6.98%. With `Cc1nc(N2CCN(C)CC2)ncc1C(=O)N1CC[C@](C)(O)[C@H](C)C1` the cytotoxicity at 10 µM was 1.88%. In the case of `Cc1cc(C2CCC2)nc(N2CC(n3cccn3)C2)n1`, the cytotoxicity at 10 µM is reported as -3.59%. In the case of `CC(C)NS(=O)(=O)c1cc(C(=O)O)cc(-c2ccc3c(c2)OCO3)c1`, the cytotoxicity at 10 µM is reported as 0.873%. With `Cc1cc(C(=O)N2CCc3ncnc(N4CCSCC4)c3CC2)[nH]n1` the cytotoxicity at 10 µM was -6.98%. With `Nc1nnc(CCNc2ncnc3c2CCN(C(=O)C2CC2)C3)s1` the cytotoxicity at 10 µM was -7%. In the case of `CCc1nnc(N2CCN(c3ccccc3)C(=O)C2)o1`, the cytotoxicity at 10 µM is reported as -8.74%. Molecule `COc1cc(C2CC(=O)Nc3c2nc2n3CCCC2)cc(OC)c1O` (configuration not stated) has a cytotoxicity at 10 µM of -9.59%. `Cc1cc(C)cc(CCC(=O)N(C)CCc2cn[nH]c2)c1` showed a cytotoxicity at 10 µM of 3.04%. For `O=C1OCCN1Cc1cc(C(F)(F)F)ccc1F`, the cytotoxicity at 10 µM was -5.52%. `CCOC(=O)N1CCCn2nc(C(=O)NCCN(C)C)cc2C1` showed a cytotoxicity at 10 µM of 3.13%. With `Cc1cccnc1CN1CCC(c2nnc(Cn3cccn3)n2C)CC1` the cytotoxicity at 10 µM was -11.5%. Molecule `CC(C)N(C)S(=O)(=O)N(C)Cc1ccc2c(c1)OCCO2` has a cytotoxicity at 10 µM of -2.84%. With `CN1CCOC(CNCc2ccccc2OCc2ccccn2)C1` (configuration not stated) the cytotoxicity at 10 µM was -9.39%. Work on `COc1cc(CNCc2ccc(-n3nc(C)cc3C)nc2)cc(OC)c1` yielded a cytotoxicity at 10 µM of -8.57%. `c1ccc(-n2ccc(CN3CCCCC3Cn3cncn3)n2)cc1` (configuration not stated) showed a cytotoxicity at 10 µM of -7.85%. `CSc1ccc(C)c(C(=O)N2CCCC(n3cncn3)C2)c1` (configuration not stated) showed a cytotoxicity at 10 µM of -13.1%. Molecule `Cc1cnn(CC2CCCN2Cc2nccn2CC(F)(F)F)c1` (configuration not stated) has a cytotoxicity at 10 µM of -8.5%. Molecule `CCN1CCN(C2CCN(Cc3nnc(C(C)C)o3)CC2)C1=O` has a cytotoxicity at 10 µM of -0.677%. For `CC(C)COC(C)C(=O)NCc1ccccc1` (configuration not stated), the cytotoxicity at 10 µM was 4.79%. With `Fc1ccc(-c2nnc(CN3CCOC(Cn4cncn4)C3)o2)cc1` (configuration not stated) the cytotoxicity at 10 µM was -5.97%. `CCOc1c(Cl)cccc1NCc1cc(C)on1` showed a cytotoxicity at 10 µM of 1.04%. Work on `Cc1cnn(C2CCCN(C(=O)c3sccc3-n3cnnn3)C2)c1` (configuration not stated) yielded a cytotoxicity at 10 µM of -8.72%. `O=C(CCc1cccnc1)N1CCCC(n2cncn2)C1` (configuration not stated) showed a cytotoxicity at 10 µM of -10.9%. For `NC(=O)CN1CCCN(C(=O)Cc2ccc3ccccc3c2)CC1`, the cytotoxicity at 10 µM was 7.82%. With `CN(C)C(=O)CN1CCC2(CCCN(Cc3cccn3C)C2)C1=O` (configuration not stated) the cytotoxicity at 10 µM was 11.3%. For `Cn1cc(N2C(=O)CC[C@@H]3[C@H]2CCN3Cc2ccncc2)cn1`, the cytotoxicity at 10 µM was -8.85%. In the case of `O=C(Cc1ccccn1)N1CCc2ncnc(N3CCCC3)c2CC1`, the cytotoxicity at 10 µM is reported as -2.13%. `Cc1nnc(N2C[C@H](Oc3ccccn3)[C@H]3OCCC[C@H]32)s1` showed a cytotoxicity at 10 µM of 10.7%. Work on `Cc1cccc(CN2Cc3ncn(C)c3C(COCC(=O)N(C)C)C2)n1` (configuration not stated) yielded a cytotoxicity at 10 µM of 4.56%. Molecule `O=C(NCC1CC1)[C@@H]1CCO[C@@H]2CCN(Cc3ccc(F)cc3)C[C@H]21` has a cytotoxicity at 10 µM of 1.42%. In the case of `CC(C)n1c(=O)[nH]c2cn(-c3ccc(Cl)cc3)c(=O)n21`, the cytotoxicity at 10 µM is reported as -0.769%. With `CC(C)CC(=O)NCC1CCC(C(c2ccccn2)N(C)C)CC1` (configuration not stated) the cytotoxicity at 10 µM was 12.2%.
